# Columns and labels:
# OVCAR-3 = assay: Growth inhibition of human OVCAR3 cells incubated for 48 hrs by sulforhodamine B assay; format: functional; settings: OVCAR-3, 48 h
# [1] = Induction of microtubule depolymerization in rat A10 cells by indirect immunofluorescence method; format: cell-based
# Outline: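 A-10 cells, which arrest in interphase, used to score loss of interphase microtubules. EC50 values calculated per an earlier method, minimum of three independent experiments.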
# SN12C = assay: Growth inhibition of human SN12C cells incubated for 48 hrs by sulforhodamine B assay; format: functional
# SK-OV-3 = assay: Antiproliferative activity against human SKOV3 cells by SRB assay; format: functional, cell-based
# NCI/ADR-RES = assay: Growth inhibition of human NCI/ADR-RES cells incubated for 48 hrs by sulforhodamine B assay; format: functional
# RXF 393 = assay: Growth inhibition of human RXF393 cells incubated for 48 hrs by sulforhodamine B assay; format: functional; settings: RXF 393, 48 h
# ACHN = assay: Growth inhibition of human ACHN cells incubated for 48 hrs by sulforhodamine B assay; format: functional
# MDA-MB-468 = assay: Growth inhibition of human MDA-MB-468 cells incubated for 48 hrs by sulforhodamine B assay; format: functional; settings: MDA-MB-468, 48 h
# 786-0 = assay: Growth inhibition of human 786-0 cells incubated for 48 hrs by sulforhodamine B assay; format: functional; settings: 786-0, 48 h
# BT-549 = assay: Growth inhibition of human BT549 cells incubated for 48 hrs by sulforhodamine B assay; format: functional; settings: BT-549, 48 h
# [2] = Inhibition of bovine brain tubulin polymerization assessed as reduction in tubulin assembly pretreated for 15 mins followed by GTP addition by spectrophotometric method; design: species or system Bos taurus
# Outline: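 Placed on ice, then 0.4 mM GTP (final) added. Turbidity read at 350 nm after a jump from 0 °C to 30 °C.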
# HeLa = assay: Antiproliferative activity against human HeLa cells by SRB assay; format: functional, cell-based
# NCI-H460 = assay: Growth inhibition of human NCI-H460 cells incubated for 48 hrs by sulforhodamine B assay; format: functional; settings: NCI-H460, 48 h
# SF-295 = assay: Growth inhibition of human SF295 cells incubated for 48 hrs by sulforhodamine B assay; format: functional; settings: SF-295, 48 h
# CCRF-CEM = assay: Growth inhibition of human CCRF-CEM cells incubated for 48 hrs by sulforhodamine B assay; format: functional
# SNB-75 = assay: Growth inhibition of human SNB75 cells incubated for 48 hrs by sulforhodamine B assay; format: functional; settings: SNB-75, 48 h
# Bos taurus [3] = species: Bos taurus; assay: Inhibition of [3H]colchicine binding to bovine brain tubulin at 5 uM measured after 10 mins by scintillation counting method relative to control
# Outline: (§1)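 Reactions of 0.1 mL held 1.0 μM bovine brain tubulin, 5.0 μM [3H]colchicine, inhibitor at 1.0 or 5.0 μM, colchicine-binding stabilizing components and 5% DMSO, assembled on ice with tubulin added last. Incubated 10 min at 37 °C, stopped with ice water, filtered through DEAE-cellulose filters. Bound radiolabel counted by scintillation.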
# NCI-H23 = assay: Growth inhibition of human NCI-H23 cells incubated for 48 hrs by sulforhodamine B assay; format: functional; settings: NCI-H23, 48 h
# MDA-MB-231 = assay: Growth inhibition of human MDA-MB-231 cells incubated for 48 hrs by sulforhodamine B assay; format: functional; settings: MDA-MB-231, 48 h
# U-251 = assay: Growth inhibition of human U251 cells incubated for 48 hrs by sulforhodamine B assay; format: functional; settings: U-251, 48 h
# HOP-92 = assay: Growth inhibition of human HOP92 cells incubated for 48 hrs by sulforhodamine B assay; format: functional; settings: HOP-92, 48 h
# SK-MEL-5 = assay: Growth inhibition of human SK-MEL-5 cells incubated for 48 hrs by sulforhodamine B assay; format: functional; settings: SK-MEL-5, 48 h
# HOP-62 = assay: Growth inhibition of human HOP62 cells incubated for 48 hrs by sulforhodamine B assay; format: functional; settings: HOP-62, 48 h
# M14 = assay: Growth inhibition of human M14 cells incubated for 48 hrs by sulforhodamine B assay; format: functional; settings: M14, 48 h
# Bos taurus [4] = species: Bos taurus; assay: Inhibition of [3H]colchicine binding to bovine brain tubulin at 1 uM measured after 10 mins by scintillation counting method relative to control; outline: as §1
compound,measurement,setting,value
CSc1ccc(N(C)c2nc(C)nc3c2CCC3)cc1,GI50,OVCAR-3,< 10 nM
same,EC50,[1],13 nM
same,GI50,SN12C,< 10 nM
same,IC50,SK-OV-3,7.2 nM
same,GI50,NCI/ADR-RES,< 10 nM
same,GI50,RXF 393,< 10 nM
same,GI50,ACHN,< 10 nM
same,GI50,MDA-MB-468,< 10 nM
same,GI50,786-0,< 10 nM
same,GI50,BT-549,< 10 nM
same,IC50,[2],1300 nM
same,IC50,HeLa,7 nM
same,GI50,NCI-H460,< 10 nM
same,GI50,SF-295,< 10 nM
same,GI50,CCRF-CEM,< 10 nM
same,GI50,SNB-75,< 10 nM
same,inhibition,Bos taurus [3],92%
same,GI50,NCI-H23,< 10 nM
same,GI50,MDA-MB-231,< 10 nM
same,GI50,U-251,< 10 nM
same,GI50,HOP-92,< 10 nM
same,GI50,SK-MEL-5,< 10 nM
same,GI50,HOP-62,< 10 nM
same,GI50,M14,< 10 nM
same,inhibition,Bos taurus [4],74%

# Source: ChEMBL document CHEMBL4219224, “Structure based drug design and in vitro metabolism study: Discovery of N-(4-methylthiophenyl)-N,2-dimethyl-cyclopenta[d]pyrimidine as a potent microtubule targeting agent” (Bioorg Med Chem, 2018)
